Measurements taken from publication PMC3228362 (Biochemistry, 2011).
Values joined by “and” are separate entries in the source; they are usually repeats but may differ in a detail not shown here. Equal entries are not always repeated. Where two headings read alike, the source gives them in different places. Marks after values point to notes of the source that are not given here.

Columns and labels:
T4 exo^- DNA polymerase [1] = assay: Nucleotide incorporation opposite template 2AP; assay type: biochemical, bacteriophage T4; conditions: for kpol / Kdincorp: long A+T-rich DNA 1, from data of ref 13
[2] = target: T1, RB69 exo^- DNA polymerase (D222A/D327A, wild type) (Escherichia phage RB69, UniProt Q38087, D222A/D327A); assay type: biochemical, bacteriophage RB69; conditions: opposite template 2AP; for Kd: read-out: Kdincorp, app
Method in brief: (§1)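 Single-turnover rapid chemical quench at 22 °C in 66 mM Tris-HCl pH 7.5. Final concentrations were 100 nM 5′-32P-labeled DNA, 1 μM polymerase, 10 mM MgCl2 and varying dNTP. Reactions were quenched with 0.5 M EDTA. Products were resolved on 20% acrylamide/8 M urea gels and quantified by phosphorimaging. Data were fit to a single exponential.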

[3] = target: T2, RB69 Y567A exo^- DNA polymerase (Escherichia phage RB69, UniProt Q38087, D222A/D327A/Y567A); assay type: biochemical, bacteriophage RB69
Method in brief: as §1

T4 exo^- DNA polymerase [4] = conditions: opposite template 2AP, long A+T-rich DNA 1, cited from earlier work
T4 exo^- DNA polymerase [5] = assay: Nucleotide binding opposite template 2AP; design: species or system bacteriophage T4; conditions: for Kd: opposite template 2AP
[6] = target: T1, RB69 exo^- DNA polymerase (D222A/D327A, wild type); assay: Nucleotide binding opposite template 2AP; design: species or system bacteriophage RB69; conditions: for Kd: read-out: Kdbind, opposite template 2AP
Method in brief: (§2)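 Chain-terminated (dideoxy) 2AP-labeled primer-template DNA at 200 nM with a 2 to 2.5-fold excess of polymerase, in 25 mM HEPES pH 7.6, 50 mM NaCl, 1 mM DTT and 10 mM MgCl2. Nucleotide was added incrementally. Excitation was at 315 nm and emission was scanned from 330 to 450 nm with 2 nm band-pass, at 20 °C. Kd was taken from the fluorescence quench curves.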

[7] = target: T2, RB69 Y567A exo^- DNA polymerase; assay: Nucleotide binding opposite template 2AP; design: species or system bacteriophage RB69; conditions: for Kd: opposite template 2AP
Method in brief: as §2

T4 exo^- DNA polymerase [8] = conditions: cited from earlier work
DNA polymerase α = conditions: cited from earlier work
[9] = A+T- and G+C-rich DNAs (Table 1)
[10] = opposite template 2AP, long A+T-rich DNA 1
[11] = opposite template 2AP, long G+C-rich DNA 2
[12] = opposite template 2AP, short A+T-rich DNA 3
[13] = opposite template 2AP, short G+C-rich DNA 4
[14] = read-out: Kdincorp, app, opposite template 2AP, long A+T-rich DNA 1
[15] = read-out: Kdincorp, app, opposite template 2AP, short A+T-rich DNA 3
[16] = read-out: Kdincorp, app, opposite template 2AP, short G+C-rich DNA 4
[17] = read-out: Kdbind, long A+T-rich DNA 1
[18] = read-out: Kdbind, long G+C-rich DNA 2
[19] = read-out: Kd (Table 3), DNA 1, conditions as Table 1

T2 sequence (Q38087 whole entry D222A/D327A/Y567A): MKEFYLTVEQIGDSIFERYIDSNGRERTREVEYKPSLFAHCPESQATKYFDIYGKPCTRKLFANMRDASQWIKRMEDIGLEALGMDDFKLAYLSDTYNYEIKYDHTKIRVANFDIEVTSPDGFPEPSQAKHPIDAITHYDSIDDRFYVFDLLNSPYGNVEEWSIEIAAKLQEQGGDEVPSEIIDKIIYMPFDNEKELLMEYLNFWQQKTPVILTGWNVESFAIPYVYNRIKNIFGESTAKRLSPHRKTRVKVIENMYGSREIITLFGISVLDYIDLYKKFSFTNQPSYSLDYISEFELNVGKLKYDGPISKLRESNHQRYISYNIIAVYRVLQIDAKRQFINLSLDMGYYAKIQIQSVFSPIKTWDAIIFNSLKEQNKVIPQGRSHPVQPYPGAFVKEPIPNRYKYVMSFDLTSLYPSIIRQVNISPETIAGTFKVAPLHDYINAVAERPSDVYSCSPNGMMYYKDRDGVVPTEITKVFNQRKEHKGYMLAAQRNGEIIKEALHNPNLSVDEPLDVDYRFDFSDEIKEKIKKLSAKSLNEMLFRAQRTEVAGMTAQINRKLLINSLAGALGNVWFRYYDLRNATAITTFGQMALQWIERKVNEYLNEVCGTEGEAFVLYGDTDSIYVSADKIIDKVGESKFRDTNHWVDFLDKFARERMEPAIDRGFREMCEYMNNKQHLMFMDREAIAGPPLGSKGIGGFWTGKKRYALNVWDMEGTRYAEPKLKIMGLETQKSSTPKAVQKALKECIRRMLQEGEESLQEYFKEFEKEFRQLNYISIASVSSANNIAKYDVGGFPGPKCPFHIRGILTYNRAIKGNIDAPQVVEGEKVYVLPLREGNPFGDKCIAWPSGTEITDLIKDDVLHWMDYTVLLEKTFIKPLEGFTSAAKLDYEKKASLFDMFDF
T1 sequence (Q38087 whole entry D222A/D327A): as the sequence (Q38087 whole entry D222A/D327A/Y567A) above, with A567Y counted along it

Structure (SMILES): Nc1ccn([C@H]2C[C@H](O)[C@@H](COP(=O)(O)O)O2)c(=O)n1 [dCMP]
- kpol / Kdincorp (T4 exo^- DNA polymerase [1]): <0.0008 µM⁻¹ s⁻¹
- kpol (overall nucleotide incorporation rate) ([2]; short A+T-rich DNA 3): slow ^c
- kpol / Kdincorp ([2]; short A+T-rich DNA 3): <1000 to 3000 M⁻¹ s⁻¹
- kpol (overall nucleotide incorporation rate) ([2]; short G+C-rich DNA 4): slow ^c
- kpol / Kdincorp ([2]; short G+C-rich DNA 4): <1000 to 3000 M⁻¹ s⁻¹
- kpol [3, 9]: ~ 6 s^−1
- kpol, fold lower than for incorporation of dTMP [3, 9]: > 30 fold
- kpol/Kd incorporation ratio (efficiency of misincorporation) ([3]; longer and shorter A+T-rich DNA substrates): 30000 to 40000 M⁻¹ s⁻¹
- kpol/Kd incorporation ratio (efficiency of misincorporation) ([3]; longer and shorter G+C-rich DNA substrates): 3000 to 7000 M⁻¹ s⁻¹
- kpol (overall nucleotide incorporation rate) [3, 10]: 6.4 ± 0.6 s⁻¹
- kpol / Kdincorp [3, 10]: 40000 M⁻¹ s⁻¹
- kpol (overall nucleotide incorporation rate) [3, 11]: ~6 s⁻¹
- kpol / Kdincorp [3, 11]: ~3000 M⁻¹ s⁻¹
- kpol (overall nucleotide incorporation rate) [3, 12]: 9.3 ± 0.7 s⁻¹
- kpol / Kdincorp [3, 12]: 30000 M⁻¹ s⁻¹
- kpol / Kdincorp [3, 13]: 7000 M⁻¹ s⁻¹
- Kd ([3]; read-out: Kd,app for incorporation, shorter A+T- and G+C-rich DNAs (Table 2)): 300 to 360 µM
- Kd [3, 14]: ~170 µM and 170 µM
- Kd [3, 15]: 298 ± 65 µM
- Kd [3, 16]: 361 ± 52 µM
- kpol (overall nucleotide incorporation rate) (T4 exo^- DNA polymerase [4]): 2.3 ± 0.1 s^−1 ^a

Structure (SMILES): Nc1ccn([C@H]2C[C@H](O)[C@@H](COP(=O)(O)OP(=O)(O)OP(=O)(O)O)O2)c(=O)n1 [dCTP]
- discrimination against binding compared to dTTP, factor (T4 exo^- DNA polymerase [5]; 30 μM compared to 3 mM): ≥ 100
- discrimination against binding compared to dTTP, factor ([6]; 30 μM compared to 3 mM): ≥ 100
- Kd for binding, fold higher than Kd for dTTP binding ([7]; A+T-rich DNA substrate (DNA 1)): < 3 fold
- Kd for binding, fold higher than Kd for dTTP binding ([7]; G+C-rich DNA (DNA 2)): > 20 fold
- Kd [7, 17]: 24.8 ± 2.1 µM
- Kd [7, 18]: ~317 µM and 317 µM
- Kd ([7]; read-out: Kdbind, short A+T-rich DNA 3): ~53 µM and 53 µM
- Kd ([7]; read-out: Kdbind, short G+C-rich DNA 4): ~373 µM and 373 µM
- inhibition of dTTP binding (T4 exo^- DNA polymerase [8]): not an inhibitor of dTTP binding
- Kd (T4 exo^- DNA polymerase [8]; read-out: Kd for binding opposite template 2AP): ≥ 3000 µM

Structure (SMILES): Cc1cc(C2CC(O)C(COP(=O)(O)OP(=O)(O)OP(=O)(O)O)O2)c(F)cc1F (centres unmarked) [dFTP, difluorotoluene deoxynucleoside triphosphate]
- quench of 2AP fluorescence (T4 exo^- DNA polymerase [8]; at concentrations <150 μM, T4 DNA pol binary complexes): does not quench 2AP fluorescence
- Ki (T4 exo^- DNA polymerase [8]; read-out: Ki (competitive inhibitor of dTTP-Mg^2+-induced quenching), T4 DNA pol binary complexes): ~68 µM

Structure (SMILES): Cc1cn([C@H]2C[C@H](O)[C@@H](COP(=O)(O)O)O2)c(=O)[nH]c1=O [dTMP]
- dTMP/dCMP (ratio of kpol / Kdincorp) (T4 exo^- DNA polymerase [1]; long A+T-rich DNA 1): >560
- kpol / Kdincorp (T4 exo^- DNA polymerase [1]): 0.45 ^f μM^−1 s^−1
- dTMP/dCMP (ratio of kpol / Kdincorp) ([2]; short A+T-rich DNA 3): >1000
- kpol (overall nucleotide incorporation rate) ([2]; short A+T-rich DNA 3): 379 ± 28 s⁻¹
- kpol / Kdincorp ([2]; short A+T-rich DNA 3): 3.3e+06 M⁻¹ s⁻¹
- dTMP/dCMP (ratio of kpol / Kdincorp) ([2]; short G+C-rich DNA 4): >1000
- kpol (overall nucleotide incorporation rate) ([2]; short G+C-rich DNA 4): 201 ± 16 s⁻¹
- kpol / Kdincorp ([2]; short G+C-rich DNA 4): 1e+06 M⁻¹ s⁻¹
- Kd ([2]; short A+T-rich DNA 3): 114 ± 26 µM
- Kd ([2]; short G+C-rich DNA 4): 200 ± 45 µM
- kpol [3, 9]: ~ 200 s^−1
- preference for dTMP over dCMP incorporation ([3]; longer DNA substrates (Table 1)): ~ 300 fold and > 300 fold
- dTMP/dCMP (ratio of kpol / Kdincorp) [3, 10]: 375
- kpol (overall nucleotide incorporation rate) [3, 10]: 240 ± 11 s⁻¹
- kpol / Kdincorp [3, 10]: 1.5e+07 M⁻¹ s⁻¹
- dTMP/dCMP (ratio of kpol / Kdincorp) [3, 11]: 333
- kpol (overall nucleotide incorporation rate) [3, 11]: 190 ± 11 s⁻¹
- kpol / Kdincorp [3, 11]: 1e+06 M⁻¹ s⁻¹
- dTMP/dCMP (ratio of kpol / Kdincorp) [3, 12]: 143
- kpol (overall nucleotide incorporation rate) [3, 12]: 289 ± 9 s⁻¹
- kpol / Kdincorp [3, 12]: 4.3e+06 M⁻¹ s⁻¹
- dTMP/dCMP (ratio of kpol / Kdincorp) [3, 13]: 129
- kpol (overall nucleotide incorporation rate) [3, 13]: 233 ± 27 s⁻¹
- kpol / Kdincorp [3, 13]: 900000 M⁻¹ s⁻¹
- Kd [3, 14]: ~16 µM and 16 µM
- Kd ([3]; read-out: Kdincorp, app, opposite template 2AP, long G+C-rich DNA 2): 180 ± 75 µM
- Kd [3, 15]: 67.3 ± 8 µM
- Kd [3, 16]: 263 ± 78 µM
- preference for dTMP over dCMP incorporation ([3]; shorter DNAs (Table 2)): ~ 100 fold and > 100 fold
- kpol (overall nucleotide incorporation rate) (T4 exo^- DNA polymerase [4]): 165 ± 3 s^−1 ^a
- Kd (T4 exo^- DNA polymerase [4]; read-out: Kdincorp, app): 367 ± 36 µM
- incorporation opposite template 2AP favored over incorporation of dCMP (DNA polymerase α): 20- to 25 fold

Structure (SMILES): Cc1cn([C@H]2C[C@H](O)[C@@H](COP(=O)(O)OP(=O)(O)OP(=O)(O)O)O2)c(=O)[nH]c1=O [dTTP]
- kpol (rate of nucleotide binding) (T4 exo^- DNA polymerase [5]; long G+C-rich DNA 2): rapid
- Kd (T4 exo^- DNA polymerase [5]; [18]): 28.7 ± 0.6 µM
- Kd ([6]; long A+T-rich DNA 1): 31.1 ± 0.9 µM
- Kd ([6]; long G+C-rich DNA 2): 30 ± 0.4 µM
- Kd [7, 17]: 9.2 ± 0.8 µM
- Kd [7, 18]: 15.1 ± 1.4 µM
- kpol (rate of nucleotide binding) (T4 exo^- DNA polymerase [8]; long A+T-rich DNA 1, rapid = within dead time of stopped flow instrument): rapid ^a
- Kd (T4 exo^- DNA polymerase [8]; read-out: Kdbind, opposite template 2AP, long A+T-rich DNA 1): ~35 µM and 35 µM

Structure (SMILES): O=c1ccn([C@H]2C[C@H](O)[C@@H](COP(=O)(O)OP(=O)(O)OP(=O)(O)O)O2)c(=O)[nH]1 [dUTP]
- Kd (T4 exo^- DNA polymerase [5]; [19]): 74.1 ± 2 µM
- Kd [7, 19]: 21 ± 1 µM

Structure (SMILES): O=c1ccn([C@@H]2O[C@H](COP(=O)(O)OP(=O)(O)OP(=O)(O)O)[C@@H](O)[C@H]2O)c(=O)[nH]1 [rUTP]
- Kd (T4 exo^- DNA polymerase [5]; [19]): > 3000 µM
- Kd [7, 19]: 522 ± 55 µM
